Data: ChEMBL document CHEMBL4251723, “Antibacterial Dimeric Acylphloroglucinols from Hypericum japonicum” (J Nat Prod, 2018)
Values after ≈ are worked out from the molar mass of the structure shown.

How the values were obtained:
[1] = tested on: Escherichia coli; assay: Antibacterial activity against Escherichia coli ATCC 11775; assay type: functional; conditions: DSM 30083 = JCM 1649 = ATCC 11775
Summary of the method: (§1)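 24 h growth-inhibition (MIC) assay. Final test concentration range was 50−3.13 μg/mL or 2.0−0.05 μg/mL depending on compound. Cefotaxime sodium served as positive control. Each experiment was repeated three times.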

[2] = tested on: Staphylococcus aureus; assay: Antibacterial activity against Staphylococcus aureus […]; assay type: functional; summary of the method: as §1
[3] = tested on: Salmonella typhimurium; assay: Antibacterial activity against Salmonella typhimurium ATCC 6539; assay type: functional, Salmonella enterica subsp. enterica serovar Typhimurium; conditions: Salmonella enterica; summary of the method: as §1
[4] = tested on: Enterococcus faecalis; assay: Antibacterial activity against Enterococcus faecalis ATCC 10541; assay type: functional; summary of the method: as §1
[5] = molecular target: T1, Pancreatic triacylglycerol lipase (Sus scrofa, UniProt P00591); assay: Inhibition of porcine pancreatic lipase using p-NPB as substrate pretreated for 15 mins followed by substrate addition measured after 15 mins by spectrophometric method
T1 sequence (P00591 whole entry): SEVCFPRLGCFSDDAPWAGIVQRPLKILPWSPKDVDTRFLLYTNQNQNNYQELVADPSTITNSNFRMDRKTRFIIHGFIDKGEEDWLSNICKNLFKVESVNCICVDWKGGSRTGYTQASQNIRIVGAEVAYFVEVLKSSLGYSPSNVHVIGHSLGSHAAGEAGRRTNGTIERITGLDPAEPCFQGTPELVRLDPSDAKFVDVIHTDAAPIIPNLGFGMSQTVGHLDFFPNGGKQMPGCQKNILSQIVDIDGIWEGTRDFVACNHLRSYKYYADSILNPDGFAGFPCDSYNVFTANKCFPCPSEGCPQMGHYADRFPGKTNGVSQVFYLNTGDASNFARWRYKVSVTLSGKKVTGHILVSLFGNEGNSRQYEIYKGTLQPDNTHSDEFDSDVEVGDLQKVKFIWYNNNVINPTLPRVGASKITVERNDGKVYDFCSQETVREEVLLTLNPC

Row | Compound | MIC [1] [µM] | MIC [2] [µM] | MIC [3] [µM] | MIC [4] [µM] | IC50 [5] [µM]
1 | C=C(CCC=C(C)C)C(O)Cc1c(O)c(CC2=C(O)C(C)(C)C(O)=C(C(=O)C(C)CC)C2=O)c(O)c(C(=O)C(C)C)c1O (centres undefined) | 0.8 (≈ 0.479 µg/mL) | 3.3 (≈ 1.98 µg/mL) | 0.8 (≈ 0.479 µg/mL) | 0.8 (≈ 0.479 µg/mL) | 14.5
2 | CCC(C)C(=O)C1=C(O)C(C)(C)C(O)=C(Cc2c(O)cc(OCC=C(C)C)c(C(=O)c3ccccc3)c2O)C1=O (centres undefined) | 1.8 (≈ 0.988 µg/mL) | 1.8 (≈ 0.988 µg/mL) | 0.9 (≈ 0.494 µg/mL) | 1.8 (≈ 0.988 µg/mL) | 
3 | CC(C)=CCOc1cc(O)c(CC2=C(O)C(C)(C)C(O)=C(C(=O)C(C)C)C2=O)c(O)c1C(=O)c1ccccc1 | 1.9 (≈ 1.02 µg/mL) | 1.9 (≈ 1.02 µg/mL) | 0.9 (≈ 0.481 µg/mL) | 1.9 (≈ 1.02 µg/mL) | 
4 | CCC(C)C(=O)C1=C(O)C(C)(C)C(O)=C(Cc2c(O)c(C/C=C(\C)CCC=C(C)C)c(O)c(C(=O)C(C)C)c2O)C1=O (centres undefined) | 0.9 (≈ 0.524 µg/mL) | 3.4 (≈ 1.98 µg/mL) | 1.7 (≈ 0.991 µg/mL) | 1.7 (≈ 0.991 µg/mL) | 8.3
5 | CC(C)=CCC/C(C)=C/Cc1c(O)c(CC2=C(O)C(C)(C)C(O)=C(C(=O)C(C)C)C2=O)c(O)c(C(=O)C(C)C)c1O | 0.9 (≈ 0.512 µg/mL) | 1.8 (≈ 1.02 µg/mL) | 1.8 (≈ 1.02 µg/mL) | 1.8 (≈ 1.02 µg/mL) | 
6 | C=C(CCC=C(C)C)C(O)Cc1c(O)c(CC2=C(O)C(C)(C)C(O)=C(C(=O)C(C)C)C2=O)c(O)c(C(=O)C(C)C)c1O (centres undefined) | 0.9 (≈ 0.526 µg/mL) | 1.7 (≈ 0.994 µg/mL) | 0.9 (≈ 0.526 µg/mL) | 0.9 (≈ 0.526 µg/mL) | 
7 | CC(C)=CCC[C@]1(C)Oc2c(c(O)c(CC3=C(O)C(C)(C)C(O)=C(C(=O)C(C)C)C3=O)c(O)c2C(=O)C(C)C)C[C@H]1O | 21.4 (≈ 12.5 µg/mL) | 85.6 (≈ 50.1 µg/mL) | 5.4 (≈ 3.16 µg/mL) | 10.7 (≈ 6.26 µg/mL) | 
8 | CO/N=C(\C(=O)N[C@@H]1C(=O)N2C(C(=O)O)=C(COC(C)=O)CS[C@H]12)c1csc(N)n1 [CEFOTAXIME SODIUM] | 0.4 | 3.3 | 3.3 | 0.4 | 
